IC50 and Activity data for 4 compounds are collected here from ChEMBL document CHEMBL1148199, “Synthesis, conformational analysis, and cytotoxicity of new analogues of the natural cyclodepsipeptide jaspamide” (J Nat Prod, 2004).

One experiment has as its system T-24. In words: Antiproliferative activity against human T24 cells after 48 hrs by SRB assay. In kind it is functional, cell-based. The conditions noted are these: T-24, 48 h. The essentials: (§1)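 Human cell lines (T24 bladder carcinoma, MCF-7, NCI/ADR) kept in RPMI-1640 with 10% FBS and 50 μg/mL gentamycin at 37 °C, 5% CO2. Plated at ~15% confluency and left 24 h to attach. Treated in triplicate with varying concentrations for 48 h. Survival measured by sulforhodamine B binding as % of control cultures. IC50 is the concentration giving 50% inhibition of proliferation.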

Experiment [1] in a line: Antiproliferative activity against multidrug-resistant human NCI/ADR cells expressing p-glycoprotein after 48 hrs by SRB assay. Particulars: NCI/ADR-RES. The format is functional, cell-based. In outline: as §1
For orientation: In SRB staining, fixed cells bind dye roughly in proportion to their protein.

In experiment [2] the test system is A10. As to the kind of experiment: Antiproliferative activity against rat A10 cells after 48 hrs by SRB assay. In kind it is cell-based. The conditions noted are these: A10, 48 h. The essentials: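 A-10 rat aortic smooth muscle cells kept in α-MEM with 10% FBS and 50 μg/mL gentamycin at 37 °C, 5% CO2. Seeded at ~15% confluency, 24 h recovery, then triplicate 48 h exposure to a concentration series. SRB binding read against control cultures. IC50 is the concentration causing 50% inhibition of proliferation.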

Experiment [3] deals with A10. In words: Effect on cell morphology in rat A10 cells assessed as microfilaments depolymerization by immunofluorescence assay. The format is functional, cell-based. In outline:
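A-10 rat smooth muscle cells grown to near-confluency on glass coverslips and exposed to compounds at micromolar amounts for 24 h. Jaspamide served as positive control. Microfilaments stained with monoclonal anti-β-actin, then fluorescein-conjugated anti-mouse IgG. Read-out: actin aggregation and cellular aberrations such as binucleated cells.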

Experiment [4] relates to A10. In words: Effect on cell morphology in rat A10 cells assessed microtubule depolymerization by immunofluorescence assay. The format is functional, cell-based. The essentials:
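Near-confluent A-10 cells on glass coverslips treated with compounds at micromolar amounts for 24 h. Microtubules immunostained with monoclonal anti-β-tubulin followed by fluorescein-conjugated anti-mouse IgG and examined for changes in the microtubule network.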

For the next experiment, the system named is MCF7. In words: Antiproliferative activity against human MCF7 cells after 48 hrs by SRB assay. Particulars: MCF7, 48 h.
Experiment [5] has as its system A10. In words: Effect on cell morphology in rat A10 cells assessed as actin aggregation at 23 nM by immunofluorescence assay. The format is functional, cell-based. In outline: (§2)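 A-10 rat aortic smooth muscle cells were grown to near-confluency on glass coverslips and treated for 24 h. Microfilaments were stained with monoclonal anti-β-actin followed by fluorescein-conjugated anti-mouse IgG. Actin aggregation was scored by immunofluorescence microscopy. Microtubules were stained in parallel samples with anti-β-tubulin and the same secondary antibody.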

In experiment [6] the test system is A10. In words: Effect on cell morphology in rat A10 cells assessed as actin aggregation at 0.85 nM by immunofluorescence assay. In kind it is functional, cell-based. In outline:
as §2

Values after ≈ are worked out from the molar mass of the structure shown. Active and inactive are the calls of the source. No cut-off for these calls is given here.

Turning to `CC(C)[C@@H]1NC(=O)[C@@H](Cc2c[nH]c3ccccc23)NC(=O)[C@H](C)NC(=O)CCNC(=O)CCCCNC1=O`, the 50% inhibitory concentration (IC50) (usually the concentration needed to halve the response being measured) in the experiment on T-24 amounted to 19 µg/mL (≈ 36.1 µM); in experiment [1], 24 µg/mL (≈ 45.6 µM); with A10 [2] it was 4.3 µg/mL (≈ 8.17 µM); with MCF7, 3 µg/mL (≈ 5.7 µM). The result with A10 [3] and in the experiment with A10 [4] was inactive.

Take `C/C1=C\[C@H](C)C[C@H](C)OC(=O)C[C@H](c2ccc(O)cc2)NC(=O)[C@@H](Cc2c(Br)[nH]c3ccccc23)N(C)C(=O)[C@H](C)NC(=O)[C@@H](C)C1`: the outcome with A10 [5] and with A10 [6] was Active.

Turning to `CC(C)[C@@H]1NC(=O)[C@@H](Cc2c[nH]c3ccccc23)NC(=O)[C@H](C)NC(=O)CCCCCCCNC1=O`, the IC50 (in the experiment with T-24; in experiment [1]; in the experiment with A10 [2]; with MCF7) was above 100 µg/mL in each case. Moreover, the result in the experiment on A10 [3] and in the experiment on A10 [4] was inactive.

`CC(C)[C@@H]1NC(=O)[C@@H](Cc2c[nH]c3ccccc23)NC(=O)[C@H](C)NC(=O)CCCCCNC1=O`: the IC50 in the experiment with T-24 amounted to 10.3 µg/mL (≈ 21.9 µM); in experiment [1], 12.5 µg/mL (≈ 26.6 µM); with A10 [2], 2 µg/mL (≈ 4.26 µM); in the experiment on MCF7, 1.8 µg/mL (≈ 3.83 µM). Moreover, the outcome in the experiment on A10 [3] and in the experiment with A10 [4] was inactive.
